In ChEMBL document CHEMBL3822397, “Synthesis and bioevaluation of novel benzodipyranone derivatives as P-glycoprotein inhibitors for multidrug resistance reversal agents” (Eur J Med Chem, 2016):
Activity calls are given as the source filed them. No cut-off for these calls is given here.

What was measured:
[1] = target: T1, ATP-dependent translocase ABCB1 (Homo sapiens, UniProt P08183); assay: Inhibition of ABCB1 in human KBVIN cells assessed as potentiation of paclitaxel-induced cytotoxicity at 10 uM after 72 hrs by SRB assay relative to control; assay type: cell-based
T1 sequence (P08183 whole entry): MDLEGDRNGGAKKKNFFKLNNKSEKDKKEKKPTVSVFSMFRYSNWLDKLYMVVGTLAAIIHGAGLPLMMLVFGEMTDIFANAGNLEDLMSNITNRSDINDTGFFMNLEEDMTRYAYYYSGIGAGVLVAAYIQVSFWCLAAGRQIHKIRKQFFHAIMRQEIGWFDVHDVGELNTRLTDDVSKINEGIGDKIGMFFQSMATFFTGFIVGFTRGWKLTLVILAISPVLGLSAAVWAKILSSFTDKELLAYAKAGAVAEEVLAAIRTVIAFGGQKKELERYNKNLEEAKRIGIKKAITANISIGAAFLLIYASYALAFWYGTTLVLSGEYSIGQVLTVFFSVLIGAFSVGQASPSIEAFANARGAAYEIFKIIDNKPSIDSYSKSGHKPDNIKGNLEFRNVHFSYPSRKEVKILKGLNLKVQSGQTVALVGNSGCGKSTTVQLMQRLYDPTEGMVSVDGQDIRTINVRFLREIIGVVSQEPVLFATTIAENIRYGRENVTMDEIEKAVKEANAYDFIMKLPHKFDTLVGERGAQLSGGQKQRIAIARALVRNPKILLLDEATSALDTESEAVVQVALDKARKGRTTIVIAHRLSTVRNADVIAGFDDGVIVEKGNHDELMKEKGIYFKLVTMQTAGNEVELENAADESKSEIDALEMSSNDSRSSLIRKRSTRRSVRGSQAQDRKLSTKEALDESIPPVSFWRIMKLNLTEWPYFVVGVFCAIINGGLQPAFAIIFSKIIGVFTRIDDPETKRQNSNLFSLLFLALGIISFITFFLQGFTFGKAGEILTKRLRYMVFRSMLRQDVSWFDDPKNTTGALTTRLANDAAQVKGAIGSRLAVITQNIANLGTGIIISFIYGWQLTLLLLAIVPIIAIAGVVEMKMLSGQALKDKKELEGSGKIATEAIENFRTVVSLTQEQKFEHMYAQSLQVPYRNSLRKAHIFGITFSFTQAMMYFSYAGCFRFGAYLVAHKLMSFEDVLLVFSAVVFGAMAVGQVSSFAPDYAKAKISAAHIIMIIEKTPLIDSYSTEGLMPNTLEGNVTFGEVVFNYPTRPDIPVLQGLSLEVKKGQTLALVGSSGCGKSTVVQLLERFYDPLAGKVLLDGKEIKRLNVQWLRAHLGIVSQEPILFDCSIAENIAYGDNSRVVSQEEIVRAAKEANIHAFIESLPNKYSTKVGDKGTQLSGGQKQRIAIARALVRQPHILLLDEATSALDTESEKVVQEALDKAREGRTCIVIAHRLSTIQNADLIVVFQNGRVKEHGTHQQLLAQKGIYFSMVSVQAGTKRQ

[2] = target: T1, ATP-dependent translocase ABCB1; assay: Inhibition of full length human ABCB1 expressed in Flp-In-293 cells assessed as potentiation of vincristine-induced cytotoxicity at 8 uM after 72 hrs by SRB assay relative to control; assay type: cell-based
[3] = target: T1, ATP-dependent translocase ABCB1; assay: Inhibition of full length human ABCB1 expressed in Flp-In-293 cells assessed as potentiation of doxorubicin-induced cytotoxicity at 8 uM after 72 hrs by SRB assay relative to control; assay type: cell-based
[4] = Potentiation of paclitaxel-induced cytotoxicity in human HeLaS3 assessed as reduction in paclitaxel IC50 at 10 uM after 72 hrs by SRB assay relative to control; assay type: functional, HeLa S3
HEK293 [5] = assay: Potentiation of paclitaxel-induced cytotoxicity in Flp-In-293 cells assessed as reduction in paclitaxel IC50 at 8 uM after 72 hrs by SRB assay relative to control; assay type: functional, Homo sapiens
[6] = Potentiation of vincristine-induced cytotoxicity in human HeLaS3 assessed as reduction in vincristine IC50 at 8 uM after 72 hrs by SRB assay relative to control; assay type: functional, HeLa S3
[7] = Potentiation of vincristine-induced cytotoxicity in human HeLaS3 assessed as reduction in vincristine IC50 at 10 uM after 72 hrs by SRB assay relative to control; assay type: functional, HeLa S3
[8] = target: T1, ATP-dependent translocase ABCB1; assay: Inhibition of ABCB1 in human KBVIN cells assessed as potentiation of paclitaxel-induced cytotoxicity at 8 uM after 72 hrs by SRB assay relative to control; assay type: cell-based
[9] = target: T1, ATP-dependent translocase ABCB1; assay: Inhibition of full length human ABCB1 expressed in Flp-In-293 cells assessed as potentiation of paclitaxel-induced cytotoxicity at 8 uM after 72 hrs by SRB assay relative to control; assay type: cell-based
HEK293 [10] = assay: Potentiation of vincristine-induced cytotoxicity in Flp-In-293 cells assessed as reduction in vincristine IC50 at 8 uM after 72 hrs by SRB assay relative to control; assay type: functional, Homo sapiens
HEK293 [11] = assay: Downregulation of ABCB1 mRNA expression in Flp-In-293 cells transfected with full length human ABCB1 at 5 uM after 72 hrs by RT-PCR analysis; assay type: functional, cell-based
Procedure, shortened: (§1)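 ABCB1 mRNA measured after treating ABCB1/Flp-In-293 cells with test compounds for 72 hr. Data given as mean ± SE of three experiments, each in triplicate.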

HEK293 [12] = assay: Potentiation of paclitaxel-induced cytotoxicity in Flp-In-293 cells assessed as reduction in paclitaxel IC50 at 10 uM after 72 hrs by SRB assay relative to control; assay type: functional, Homo sapiens
[13] = target: T1, ATP-dependent translocase ABCB1; assay: Inhibition of full length human ABCB1 expressed in Flp-In-293 cells at 5 uM incubated for 30 mins by calcein-AM uptake assay relative to control; assay type: cell-based; conditions: 0.5 h
HEK293 [14] = assay: Potentiation of doxorubicin-induced cytotoxicity in Flp-In-293 cells assessed as reduction in doxorubicin IC50 at 8 uM after 72 hrs by SRB assay relative to control; assay type: functional, Homo sapiens
[15] = target: T1, ATP-dependent translocase ABCB1; assay: Inhibition of full length human ABCB1 expressed in Flp-In-293 cells assessed as potentiation of vincristine-induced cytotoxicity at 10 uM after 72 hrs by SRB assay relative to control; assay type: cell-based
[16] = target: T1, ATP-dependent translocase ABCB1; assay: Inhibition of full length human ABCB1 expressed in Flp-In-293 cells at 2.5 uM incubated for 30 mins by calcein-AM uptake assay relative to control; assay type: cell-based; conditions: 0.5 h
[17] = target: T1, ATP-dependent translocase ABCB1; assay: Inhibition of ABCB1 in human KBVIN cells assessed as potentiation of vincristine-induced cytotoxicity at 8 uM after 72 hrs by SRB assay relative to control; assay type: cell-based
[18] = target: T1, ATP-dependent translocase ABCB1; assay: Inhibition of full length human ABCB1 expressed in Flp-In-293 cells assessed as potentiation of doxorubicin-induced cytotoxicity at 10 uM after 72 hrs by SRB assay relative to control; assay type: cell-based
HEK293 [19] = assay: Potentiation of vincristine-induced cytotoxicity in Flp-In-293 cells assessed as reduction in vincristine IC50 at 10 uM after 72 hrs by SRB assay relative to control; assay type: functional, Homo sapiens
[20] = target: T1, ATP-dependent translocase ABCB1; assay: Inhibition of full length human ABCB1 expressed in Flp-In-293 cells assessed as potentiation of paclitaxel-induced cytotoxicity at 10 uM after 72 hrs by SRB assay relative to control; assay type: cell-based
HEK293 [21] = assay: Potentiation of doxorubicin-induced cytotoxicity in Flp-In-293 cells assessed as reduction in doxorubicin IC50 at 10 uM after 72 hrs by SRB assay relative to control; assay type: functional, Homo sapiens
[22] = Potentiation of paclitaxel-induced cytotoxicity in human HeLaS3 assessed as reduction in paclitaxel IC50 at 8 uM after 72 hrs by SRB assay relative to control; assay type: functional, HeLa S3
[23] = target: T1, ATP-dependent translocase ABCB1; assay: Inhibition of ABCB1 in human KBVIN cells assessed as potentiation of vincristine-induced cytotoxicity at 10 uM after 72 hrs by SRB assay relative to control; assay type: cell-based
HEK293 [24] = assay: Effect on ABCB1 mRNA expression in Flp-In-293 cells at 5 uM after 72 hrs by RT-PCR analysis; assay type: ADME, cell-based; conditions: human, flp-in-293, 72 h; procedure, shortened: as §1

fold change (FC) [13] | fold change (FC) [16] | SMILES | fold change (FC) [2] | fold change (FC) [3] | fold change (FC) (HEK293 [5]) | fold change (FC) [9] | fold change (FC) (HEK293 [10]) | Activity (HEK293 [11]) | fold change (FC) (HEK293 [12]) | fold change (FC) (HEK293 [14]) | fold change (FC) [15] | fold change (FC) [18] | fold change (FC) (HEK293 [19]) | fold change (FC) [20] | fold change (FC) (HEK293 [21]) | also measured
2.05 | 1.58 | Cc1cccc(-c2coc3c(c(O)cc4occ(-c5cccc(C)c5)c(=O)c43)c2=O)c1 | 15.6 | 1.4 | 1.5 | 10.8 | 7.8 | Active | 1.8 | 1.2 | 21 | 1.6 | 9.1 | 16.1 | 1.6 | fold change (FC) [1]: 23.1; fold change (FC) [4]: 1.4; fold change (FC) [6]: 4.7; fold change (FC) [7]: 8.8; fold change (FC) [8]: 19; fold change (FC) [17]: 7.4; fold change (FC) [22]: 1.1; fold change (FC) [23]: 29.7
1.84 | 1.54 | COc1ccc(-c2coc3c(c(O)cc4occ(-c5ccc(OC)cc5)c(=O)c43)c2=O)cc1 | 1.4 | 1.6 | 2.7 | 2.1 | 6.6 | inactive | 4.2 | 0.9 | 1.6 | 1.7 | 7.1 | 8.2 | 2.1 | Activity (HEK293 [24]): Non-toxic
